Each structure is given as a SMILES string. The source made the active and inactive calls. The rule behind the calls is not given here.

The nature of experiment [1]: Inhibition of aminoglycoside 6'-N-acetyltransferase Ib (unknown origin)-mediated acetylation expressed in Escherichia coli using 5 to 72 uM acetyl CoA and 25 uM kanamycin A as substrate preincubated for 10 mins followed by enzyme addition by spectrophotometric analysis. The method, boiled down: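 Enzyme partially purified on DEAE from arabinose-induced E. coli, in 20 mM Tris pH 7.5 with 0.2 mM DTNB and 10% DMSO. Inhibitor at a range of concentrations, acetyl CoA 5–72 μM, kanamycin A 25 μM. 10 min room-temperature preincubation before enzyme. CoA-SH release read at 412 nm. Ki from initial velocities by nonlinear regression, in triplicate.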

Experiment [2] in a line: Inhibition of aminoglycoside 6'-N-acetyltransferase Ib (unknown origin)-mediated acetylation expressed in Escherichia coli using 3 to 18 uM kanamycin A and 100 uM acetyl CoA as substrate preincubated for 10 mins followed by enzyme addition by spectrophotometric analysis. The gist of the method:
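Enzyme partially purified on DEAE from arabinose-induced E. coli, in 20 mM Tris pH 7.5 with 0.2 mM DTNB and 10% DMSO. Inhibitor at a range of concentrations, kanamycin A 3–18 μM, acetyl CoA 100 μM. 10 min room-temperature preincubation before enzyme. CoA-SH release read at 412 nm. Ki from initial velocities by nonlinear regression, in triplicate.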

A short description of experiment [3]: Inhibition of aminoglycoside 6'-N-acetyltransferase Ib (unknown origin)-mediated acetylation expressed in Escherichia coli using kanamycin A and acetyl CoA as substrate at 100 uM preincubated for 10 mins followed by enzyme addition by spectrophotometric analysis relative to control. The method, boiled down:
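Enzyme: thioredoxin-fused AAC(6′)-Ib, arabinose-induced in E. coli, partially purified by DEAE ion exchange. Reaction: 20 mM Tris pH 7.5, 0.2 mM DTNB, 50 μM acetyl CoA, 18 μM kanamycin A, compound at 100 μM in 10% DMSO. Mix held 10 min at room temperature before enzyme added. CoA–SH release read at 412 nm. Percent inhibition from initial velocities versus no-compound reactions; mean of three experiments.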

The nature of experiment [4]: Competitive inhibition of aminoglycoside 6'-N-acetyltransferase Ib (unknown origin) expressed in Escherichia coli using kanamycin A as substrate by Lineweaver-Burk plot analysis in presence of acetyl CoA. The method, boiled down: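 Partially purified His-Patch thioredoxin-fused enzyme from E. coli (pBAD102, arabinose-induced), in 20 mM Tris pH 7.5 with 0.2 mM DTNB. Kanamycin A varied 3–18 μM with acetyl CoA fixed at 100 μM, at several inhibitor concentrations. Mix held 10 min at room temperature before enzyme. Initial rates followed at 412 nm, mode assigned from Lineweaver-Burk plots, in triplicate.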

Experiment [5] can be described thus: Non-competitive inhibition of aminoglycoside 6'-N-acetyltransferase Ib (unknown origin) expressed in Escherichia coli using acetyl CoA as substrate by Lineweaver-Burk plot analysis in presence of kanamycin A. The method, boiled down:
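Partially purified His-Patch thioredoxin-fused enzyme from E. coli (pBAD102, arabinose-induced), in 20 mM Tris pH 7.5 with 0.2 mM DTNB. Acetyl CoA varied 5–72 μM with kanamycin A fixed at 25 μM, at several inhibitor concentrations. Mix held 10 min at room temperature before enzyme. Initial rates followed at 412 nm, mode assigned from Lineweaver-Burk plots, in triplicate.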

Experiment [6] in a line: Inhibition of aminoglycoside 6'-N-acetyltransferase Ib (unknown origin)-mediated acetylation expressed in Escherichia coli using kanamycin A and acetyl CoA as substrate at 100 uM preincubated for 10 mins followed by enzyme addition by spectrophotometric analysis in presence of Triton X-100. The method, boiled down:
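Compound at 100 μM in 10% DMSO, with 20 mM Tris pH 7.5, 0.2 mM DTNB, 50 μM acetyl CoA, 18 μM kanamycin A and 0.01% Triton X-100. Preincubated 10 min at room temperature, then partially purified enzyme added. Absorbance at 412 nm gave initial velocities. Percent inhibition taken against compound-free reactions, mean of three experiments.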

A word on the Ki: it is the equilibrium dissociation constant of an inhibitor or competing ligand from its target. For orientation: inhibition means the share of the control response that was lost under treatment. Regarding `O=C1NC(=O)N(c2ccccc2)C(=O)/C1=C\c1ccco1`, the Ki in experiment [1] came out at 16 µM; in experiment [2], 15 µM. Moreover, the inhibition in experiment [3] was 65%.

`Cc1cccc(N2C(=O)/C(=C/c3ccc(OCc4cccc(C(=O)O)c4)cc3)C(=O)NC2=S)c1`: the values for the Ki in experiment [1] and in experiment [2] were 97 µM and 84 µM, respectively. For the same compound, the inhibition in experiment [3] turned out to be 33%.

Turning to `O=C1NC(=O)N(c2ccc(O)cc2)C(=O)/C1=C/c1ccccc1OCc1ccc(C(=O)O)cc1`, the values for the Ki in experiment [1] and in experiment [2] were 292 µM and 129 µM, respectively. This compound also came in with an inhibition in experiment [3] of 30%.

Consider `CCc1ccc(N2C(=O)NC(=O)/C(=C\c3ccccc3OCc3ccc(C(=O)O)cc3)C2=O)cc1`, for which the values for the Ki in experiment [1] and in experiment [2] were 181 µM and 139 µM, respectively. The compound also displayed an inhibition in experiment [3] of 30%.

For the compound `Cc1cccc(N2C(=O)/C(=C/c3ccccc3OCc3ccc(C(=O)O)cc3)C(=O)NC2=S)c1`, the Ki in experiment [4] was 141 µM; in experiment [5], 267 µM. In addition, the inhibition in experiment [3] amounted to 27%.

Turning to `O=C(O)c1ccccc1-c1ccc(C=C2C(=O)N(c3ccccc3)C(=S)N(c3ccccc3)C2=O)o1`, the Ki turned out to be 12 µM in experiment [4] and 35 µM in experiment [5]. Further, the inhibition in experiment [3] stood at 52%.

As for `Cc1ccc(N2C(=O)NC(=O)/C(=C\c3ccccc3OCc3ccc(C(=O)O)cc3)C2=O)cc1`, the results for the Ki in experiment [1] and in experiment [2] were 258 µM and 157 µM, respectively. The inhibition in experiment [3] is 30%.

On to `O=C1/C(=C/c2ccco2)C(=O)N(c2ccc(Br)cc2)C(=S)N1c1ccccc1`, for which the inhibition result in experiment [6] is “inactive”.

For `O=C1NC(=O)N(c2ccc(Cl)cc2)C(=O)/C1=C\c1ccco1`, the Ki in experiment [1] turned out to be 74 µM; in experiment [2], 33 µM. In experiment [3], the inhibition was 60%.

For `Cc1ccc(N2C(=O)NC(=O)/C(=C\c3ccccc3OCc3ccc(C(=O)O)cc3)C2=O)cc1C`, the Ki in experiment [1] worked out at 297 µM; in experiment [2], 155 µM. The compound further came in with an inhibition in experiment [3] of 27%.
